ChEMBL document CHEMBL3822382 (Eur J Med Chem, 2016)
Active and inactive are the calls of the source. No cut-off for these calls is given here.

How the values were obtained:
[1] = Growth inhibition of human KB-V1/Vbl cells after 24 hrs by MTT assay; assay type: functional
How it was run: (§1)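 Cells seeded at 5000/well (Ea.hy926 10,000/well) and exposed for 24 h to dilution series of 100 µM–5 pM, with DMSO as solvent control. MTT (0.5 mg/mL final) for 2 h. Formazan dissolved in SDS/acetic acid/DMSO and read at 570 nm against a 630 nm background. Viability taken relative to DMSO controls; IC50 from dose–response curves, mean of four independent experiments.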

[2] = Growth inhibition of human MCF7/Topo cells after 24 hrs by MTT assay; assay type: functional, cell-based; how it was run: as §1
[3] = Growth inhibition of human 518A2 cells after 24 hrs by MTT assay; assay type: functional, cell-based; details: 518A2, 24 h; how it was run: as §1
[4] = Growth inhibition of human 518A2 cells after 72 hrs by MTT assay; assay type: functional, cell-based; details: 518A2, 72 h
How it was run: (§2)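 5000 cells/well exposed for 72 h to dilution series of 100 µM–5 pM, with DMSO as solvent control. MTT 0.5 mg/mL final for 2 h, absorbance at 570/630 nm. Percentage viable cells taken versus DMSO controls; IC50 from dose–response curves, mean of four independent experiments.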

HT-29 [5] = test: Growth inhibition of combretastatin A-4 resistant human HT-29 cells after 24 hrs by MTT assay; assay type: functional, cell-based; details: HT-29, 24 h; how it was run: as §1
HT-29 [6] = test: Growth inhibition of combretastatin A-4 resistant human HT-29 cells after 72 hrs by MTT assay; assay type: functional, cell-based; details: HT-29, 72 h; how it was run: as §2
[7] = Growth inhibition of human HCT116 cells expressing wild type p53 after 72 hrs by MTT assay; assay type: functional, cell-based; details: HCT-116, 72 h
How it was run: (§3)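 HCT-116 cells, p53 wild-type or p53-/-, seeded at 5000/well and treated 72 h with dilution series (100 µM–5 pM) or DMSO. MTT 0.5 mg/mL for 2 h, absorbance at 570/630 nm. Viability relative to DMSO controls; IC50 from dose–response curves, mean of three independent experiments ± S.D.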

EA.hy 926 [8] = test: Antivascular activity in human EAhy926 cells assessed as disruption of preformed blood vessel lke network at 100 nM after 16 hrs by matrigel based tube formation assay; assay type: functional, cell-based
How it was run: (§4)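 Ea.hy926 cells (100,000/well) were seeded on Matrigel-coated coverslips and allowed 12 h to form vessel-like networks. Test agent (CA-4 100 nM; indoles 250 nM) or DMSO was then added for 16 h, and networks were documented by light microscopy. Viability was checked by 2 h MTT (0.5 mg/mL) relative to DMSO controls.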

EA.hy 926 [9] = test: Antivascular activity in human EAhy926 cells assessed as induction of retraction of cells to nodes at 100 nM after 16 hrs by light microscopic analysis; assay type: functional, cell-based; how it was run: as §4
[10] = Growth inhibition of human MCF7/Topo cells after 72 hrs by MTT assay; assay type: functional, cell-based
How it was run: (§5)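 MTT assay: cells seeded at 5000/well (MCF-7/Topo) or 10,000/well (Ea.hy926), then given dilution series (100 µM–5 pM) or DMSO for 72 h. MTT was added at 0.5 mg/mL final for 2 h, formazan dissolved in SDS/acetic acid/DMSO, and absorbance read at 570 nm with 630 nm background. Viability was set relative to DMSO controls, and IC50 taken as the mean of at least three experiments ± S.D.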

HT-29 [11] = test: Cell cycle arrest in combretastatin A-4 resistant human HT-29 cells assessed as accumulation at G2 phase at 5 uM after 24 hrs by propidium iodide staining-based flow cytometry (reference value: 15.6 +/- 0.1%); assay type: functional
How it was run: (§6)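 HT-29 cells (200,000/well) were treated 24 h with 100 nM indole, 5 μM CA-4 or DMSO. Cells were trypsinized, fixed in 4% formaldehyde (20 min, RT) and permeabilized in 90% ice-cold methanol (30 min). They were immunostained with anti-phospho-histone H3 (Ser10) (5 μg/mL, 37 °C, 1 h) plus an AlexaFluor-488 secondary, then stained with PI/RNase (30 min, 37 °C). Flow cytometry of 10,000 single cells assigned G1/S/G2/M.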

Sus scrofa = organism: Sus scrofa; test: Inhibition of porcine brain alpha/beta tubulin polymerization at 5 uM measured every 20 sec by microplate reader analysis
[12] = Cytotoxicity against human EAhy926 cells assessed as cell viability at 100 nM after 16 hrs by MTT assay relative to control; assay type: cell-based, EA.hy 926; details: read-out: Activity
How it was run: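 Ea.hy926 cells (100,000/well) seeded on Matrigel-coated coverslips and left 12 h to form networks, then exposed to compound for 16 h. Viability was read by 2 h MTT (0.5 mg/mL) and absorbance of the formazan, expressed relative to DMSO controls.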

HT-29 [13] = test: Cell cycle arrest in combretastatin A-4 resistant human HT-29 cells assessed as accumulation at G1 phase at 5 uM after 24 hrs by propidium iodide staining-based flow cytometry (reference value: 68.1 +/- 0.3%); assay type: functional; how it was run: as §6
[14] = Growth inhibition of p53 null human HCT116 cells after 72 hrs by MTT assay; assay type: functional, cell-based; details: HCT-116, 72 h; how it was run: as §3
[15] = Cytotoxicity against fertilized white leghorn chicken embryos in CAM model assessed as lethality at 5 nmol after 24 hrs relative to control; assay type: organism-based, Gallus gallus; details: in vivo
How it was run: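 Day-5 fertilized eggs (37 °C, 50-60% humidity) windowed, with 6 mm silicon rings placed on CAM vessels and incubated a further 24 h. Compound diluted to 500 µM in PBS and pipetted inside the ring (10 µL = 5 nmol); DMSO control. Vessel changes documented by stereomicroscopy at 0, 12 and 24 h.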

HT-29 [16] = test: Cell cycle arrest in combretastatin A-4 resistant human HT-29 cells assessed as mitotic cells at 5 uM after 24 hrs by propidium iodide/immunostaining method (reference value: 3.1 to 3.2%); assay type: functional; how it was run: as §6
HT-29 [17] = test: Cell cycle arrest in combretastatin A-4 resistant human HT-29 cells assessed as accumulation at S phase at 5 uM after 24 hrs by propidium iodide staining-based flow cytometry (reference value: 13.7 +/- 0.3%); assay type: functional; how it was run: as §6
[18] = Growth inhibition of human EAhy926 cells after 72 hrs by MTT assay; assay type: cell-based; details: EA.hy 926, 72 h; how it was run: as §5
EA.hy 926 [19] = test: Antivascular activity in human EAhy926 cells assessed as change in cell morphology from stretched to rounded form at 100 nM after 16 hrs by matrigel based tube formation assay; assay type: functional; how it was run: as §4
[20] = Growth inhibition of primary chicken fibroblasts after 48 hrs by MTT assay; assay type: cell-based; details: Gallus gallus, Fibroblast
How it was run: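 Chicken heart fibroblasts explanted from 10-day-old embryos, seeded at 10,000/well; cardiomyocytes seeded at 20,000/well. Dilution series given for 48 h, DMSO as control. MTT 0.5 mg/mL for 2 h, absorbance at 570/630 nm. Viability versus DMSO controls; IC50 from dose–response curves, mean of three independent experiments.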

[21] = Cell cycle arrest in human 518A2 cells assessed as accumulation at G1 phase at 200 nM after 24 hrs by propidium iodide staining-based flow cytometry (reference value: 49.5%); assay type: functional
[22] = Cell cycle arrest in human 518A2 cells assessed as accumulation at subG1 phase at 200 nM after 24 hrs by propidium iodide staining-based flow cytometry (reference value: 3.8%); assay type: functional
[23] = Cell cycle arrest in human 518A2 cells assessed as G2/M index ratio at 200 nM after 24 hrs by propidium iodide staining-based flow cytometry relative to control; assay type: functional
[24] = Cell cycle arrest in human 518A2 cells assessed as accumulation at S phase at 200 nM after 24 hrs by propidium iodide staining-based flow cytometry (reference value: 20.4%); assay type: functional
[25] = Cell cycle arrest in human 518A2 cells assessed as accumulation at G2/M phase at 200 nM after 24 hrs by propidium iodide staining-based flow cytometry (reference value: 26.3%); assay type: functional
[26] = Cell cycle arrest in human 518A2 cells assessed as apoptotic index ratio at 200 nM after 24 hrs by propidium iodide staining-based flow cytometry relative to control; assay type: functional

| SMILES | IC50 [1] | IC50 [2] | IC50 [3] | IC50 [4] | IC50 (HT-29 [5]) | IC50 (HT-29 [6]) | further results |
| --- | --- | --- | --- | --- | --- | --- | --- |
| CCn1cc(Cl)c2cc(-c3c(-c4cc(I)c(OC)c(OC)c4)ncn3C)ccc21 | 0.0832 µM | 0.0812 µM | 0.211 µM | 0.168 µM | 0.482 µM | 0.178 µM | – |
| COc1cc(-c2ncn(C)c2-c2ccc3c(c2)c(Cl)c(Cl)n3C)cc(Br)c1OC | 0.456 µM | 0.208 µM | 0.292 µM | 0.223 µM | 0.903 µM | 0.223 µM | – |
| CCn1cc(Cl)c2cc(-c3c(-c4cc(OC)c(OC)c(OC)c4)ncn3C)ccc21 | 0.0332 µM | 0.0302 µM | 0.739 µM | 0.033 µM | 0.0758 µM | 0.0434 µM | – |
| COc1ccc(/C=C\c2cc(OC)c(OC)c(OC)c2)cc1O [COMBRETASTATIN A4] | – | – | – | – | – | > 5 µM | IC50 [7]: 0.0026 µM; Activity (EA.hy 926 [8]): Active; Activity (EA.hy 926 [9]): Active; IC50 [10]: 0.154 µM; Activity (HT-29 [11]): 18.2%; inhibition (Sus scrofa): Active; viability at 16 h, 0.1 µM [12]: > 90%; Activity (HT-29 [13]): 51.4%; IC50 [14]: 0.0034 µM; mortality at 24 h [15]: 60%; Activity (HT-29 [16]): 10.2%; Activity (HT-29 [17]): 18.6%; IC50 [18]: 0.011 µM; Activity (EA.hy 926 [19]): Active; IC50 [20]: 5.48 µM |
| CCn1c(Cl)c(Cl)c2cc(-c3c(-c4cc(Br)c(OC)c(OC)c4)ncn3C)ccc21 | > 1 µM | 0.489 µM | > 1 µM | 0.767 µM | > 1 µM | 0.793 µM | – |
| COc1cc(-c2ncn(C)c2-c2ccc3c(c2)c(Cl)cn3C)cc(I)c1OC | 0.0498 µM | 0.0533 µM | 0.0567 µM | 0.0357 µM | 0.0351 µM | 0.0397 µM | – |
| CCn1cc(Cl)c2cc(-c3c(-c4cc(Br)c(OC)c(OC)c4)ncn3C)ccc21 | 0.0484 µM | 0.0913 µM | 0.216 µM | 0.082 µM | 0.246 µM | 0.116 µM | Activity [21]: 39.7%; Activity [22]: 7.8%; Ratio [23]: 1.7; Activity [24]: 17.4%; Activity [25]: 35.2%; Ratio [26]: 5.1 |
| COc1cc(-c2ncn(C)c2-c2ccc3c(c2)c(Cl)cn3C)cc(Cl)c1OC | 0.0379 µM | 0.0269 µM | 0.174 µM | 0.0324 µM | 0.0337 µM | 0.0314 µM | – |
